Test [1] relates to Escherichia coli. The test can be described thus: Antimicrobial activity against Escherichia coli RCMB 010052 assessed as diameter of zone inhibition at 100 ug/ml after 24 hrs by agar well diffusion assay. The following applies: RCMB 010052, 24 h, read-out: DIZ. The format is functional. In short, it runs like this:
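Agar well diffusion on nutrient agar plates seeded with the bacterium, using 1 cm wells. Plates were held at 4°C for 1 h for diffusion, then incubated at 37°C. Inhibition zone diameters were measured at 24 h. Ciprofloxacin was the positive control. Run in triplicate, with the mean zone reported.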

The test system of test [2] is Escherichia coli. Description: Antimicrobial activity against Escherichia coli RCMB 010052 after 24 hrs by serial dilution method. Format: functional. To be noted: RCMB 010052, 24 h. An outline of the steps: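 Serial twofold dilution in microtiter plates starting from a 100 mmol stock in DMSO; final concentrations 125 down to 0.12 […]. Incubated at 37°C and read on a microplate reader after 24 h. Ciprofloxacin was the reference. Run in triplicate, with the average taken. MIC was the lowest concentration inhibiting growth.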

Test [3] deals with Pseudomonas aeruginosa. Description: microbe, parasite or virus in culture. The following applies: RCMB 010043, 24 h, read-out: DIZ.
In test [4] the test system is Pseudomonas aeruginosa. Description: microbe, parasite or virus in culture. The following applies: RCMB 010043, 24 h.

Converted amounts (≈) assume the structure as drawn.

As to `O=C(O)c1cn(C2CC2)c2cc(N3CCNCC3)c(F)cc2c1=O` [CIPROFLOXACIN], the values for the zone of inhibition at 100 µg/mL in the test with Escherichia coli [1] and in the test on Pseudomonas aeruginosa [3] were 23.4 mm and 20.6 mm, respectively. The MIC with Escherichia coli [2] was determined as 0.98 µg/mL (≈ 2.96 µM); against Pseudomonas aeruginosa [4], 1.95 µg/mL (≈ 5.89 µM).
